What was measured:
Plasmodium berghei [1] = assay: Antimalarial activity against Plasmodium berghei infected in Swiss Webster mouse assessed as mouse survival rate at 1.1 mg/kg administered once daily via oral gavage for 4 consecutive days beginning 1 hr after infection measured on day 4 post infection relative to control; type: functional
Procedure, shortened: (§1)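 Mice given an intraperitoneal injection of P. berghei-infected erythrocytes taken from a previously infected animal. Oral dosing once daily for 4 consecutive days, starting 1 h after infection. Vehicle: polyethylene glycol 300/propylene glycol/water (weight ratio 55/25/20). Percent survival recorded daily from day 4 to day 20. Chloroquine 30 mg/kg and vehicle-only groups served as controls.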

Plasmodium berghei [2] = assay: Antimalarial activity against Plasmodium berghei infected in Swiss Webster mouse assessed as mouse survival rate at 1.1 mg/kg administered once daily via oral gavage for 4 consecutive days beginning 1 hr after infection measured on day 5 post infection relative to control; type: functional; procedure, shortened: as §1
Plasmodium berghei [3] = assay: Antimalarial activity against Plasmodium berghei infected in Swiss Webster mouse assessed as mouse survival rate at 1.1 mg/kg administered once daily via oral gavage for 4 consecutive days beginning 1 hr after infection measured on day 7 post infection relative to control; type: functional; procedure, shortened: as §1
Plasmodium berghei [4] = assay: Antimalarial activity against Plasmodium berghei infected in Swiss Webster mouse assessed as mouse survival rate at 100 mg/kg administered once daily via oral gavage for 4 consecutive days beginning 1 hr after infection measured on day 15 post infection relative to control; type: functional; procedure, shortened: as §1
Plasmodium berghei [5] = assay: Antimalarial activity against Plasmodium berghei infected in Swiss Webster mouse assessed as mouse survival rate at 100 mg/kg administered once daily via oral gavage for 4 consecutive days beginning 1 hr after infection measured from day 16 to day 19 post infection relative to control; type: functional; procedure, shortened: as §1
Plasmodium berghei [6] = assay: Antimalarial activity against Plasmodium berghei infected in Swiss Webster mouse assessed as mouse survival rate at 100 mg/kg administered once daily via oral gavage for 4 consecutive days beginning 1 hr after infection measured on day 20 post infection relative to control; type: functional; procedure, shortened: as §1
[7] = Cmax in CD1 mouse plasma at 5 mg/kg, po via gavage by HPLC/MS analysis; type: ADME, organism-based; parameters: dose 5 mg/kg, route oral
Procedure, shortened: (§2)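 Female CD-1 mice, male SD rats and beagle dogs received 5 mg/kg either iv or by oral gavage. Vehicle was PEG 300/propylene glycol/water (55/25/20, pH 6). Blood was sampled and drug measured by HPLC-MS/MS.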

[8] = Tmax in CD1 mouse plasma at 5 mg/kg, po via gavage by HPLC/MS analysis; type: ADME, organism-based
Procedure, shortened: (§3)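 Female CD-1 mice, male SD rats or beagle dogs given 5 mg/kg by iv injection or oral gavage. Formulation was PEG300/propylene glycol/water 55/25/20, pH 6. Blood samples analysed by HPLC–MS/MS; parameters include AUC0-inf extrapolated to infinity and terminal half-life.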

[9] = AUC (0 to infinity) in CD1 mouse at 5 mg/kg, po via gavage by HPLC/MS analysis; type: ADME, organism-based; parameters: dose 5 mg/kg, time infinity, route oral; details: in vivo
[10] = Terminal half life in CD1 mouse at 5 mg/kg, po via gavage by HPLC/MS analysis; type: ADME, organism-based; details: in vivo, read-out: beta t1/2 (converted); procedure, shortened: as §3
[11] = Oral bioavailability in CD1 mouse at 5 mg/kg by HPLC/MS analysis; type: ADME, organism-based; details: in vivo; procedure, shortened: as §3
[12] = Clearance in CD1 mouse at 5 mg/kg, iv by HPLC/MS analysis; type: ADME, organism-based; details: in vivo; procedure, shortened: as §2
[13] = Volume of distribution at steady state in CD1 mouse at 5 mg/kg, iv by HPLC/MS analysis; type: ADME, organism-based; details: in vivo, read-out: Vdss; procedure, shortened: as §3
[14] = AUC (0 to infinity) in CD1 mouse at 5 mg/kg, iv by HPLC/MS analysis; type: ADME, organism-based; parameters: dose 5 mg/kg, time infinity, route intravenous; details: in vivo
[15] = Terminal half life in CD1 mouse at 5 mg/kg, iv by HPLC/MS analysis; type: ADME, organism-based; details: in vivo, read-out: beta t1/2 (converted); procedure, shortened: as §3
Plasmodium berghei [16] = assay: Antimalarial activity against Plasmodium berghei infected in Swiss Webster mouse assessed as mouse survival rate at 200 mg/kg administered once daily via oral gavage for 4 consecutive days beginning 1 hr after infection measured on day 4 post infection relative to control; type: functional
Procedure, shortened: (§4)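 P. berghei-infected erythrocytes taken from a previously infected mouse were injected intraperitoneally. Oral dosing, once daily for 4 consecutive days, began 1 h after infection, in polyethylene glycol 300/propylene glycol/water (55/25/20 by weight). Chloroquine at 30 mg/kg was the positive control, with a vehicle-only group. Percent survival was recorded daily from day 4 to day 20.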

Plasmodium berghei [17] = assay: Antimalarial activity against Plasmodium berghei infected in Swiss Webster mouse assessed as mouse survival rate at 200 mg/kg administered once daily via oral gavage for 4 consecutive days beginning 1 hr after infection measured on day 5 post infection relative to control; type: functional; procedure, shortened: as §4
Plasmodium berghei [18] = assay: Antimalarial activity against Plasmodium berghei infected in Swiss Webster mouse assessed as mouse survival rate at 200 mg/kg administered once daily via oral gavage for 4 consecutive days beginning 1 hr after infection measured on day 6 post infection relative to control; type: functional; procedure, shortened: as §4
Plasmodium berghei [19] = assay: Antimalarial activity against Plasmodium berghei infected in Swiss Webster mouse assessed as mouse survival rate at 200 mg/kg administered once daily via oral gavage for 4 consecutive days beginning 1 hr after infection measured on day 9 post infection relative to control; type: functional; procedure, shortened: as §4
Plasmodium berghei [20] = assay: Antimalarial activity against Plasmodium berghei infected in Swiss Webster mouse assessed as mouse survival rate at 200 mg/kg administered once daily via oral gavage for 4 consecutive days beginning 1 hr after infection measured on day 10 post infection relative to control; type: functional; procedure, shortened: as §4
Plasmodium berghei [21] = assay: Antimalarial activity against Plasmodium berghei infected in Swiss Webster mouse assessed as mouse survival rate at 200 mg/kg administered once daily via oral gavage for 4 consecutive days beginning 1 hr after infection measured on day 11 post infection relative to control; type: functional; procedure, shortened: as §4
Plasmodium berghei [22] = assay: Antimalarial activity against Plasmodium berghei infected in Swiss Webster mouse assessed as mouse survival rate at 200 mg/kg administered once daily via oral gavage for 4 consecutive days beginning 1 hr after infection measured on day 12 post infection relative to control; type: functional; procedure, shortened: as §4
Plasmodium berghei [23] = assay: Antimalarial activity against Plasmodium berghei infected in Swiss Webster mouse assessed as mouse survival rate at 200 mg/kg administered once daily via oral gavage for 4 consecutive days beginning 1 hr after infection measured on day 13 post infection relative to control; type: functional; procedure, shortened: as §4
Plasmodium berghei [24] = assay: Antimalarial activity against Plasmodium berghei infected in Swiss Webster mouse assessed as mouse survival rate at 200 mg/kg administered once daily via oral gavage for 4 consecutive days beginning 1 hr after infection measured on day 15 post infection relative to control; type: functional; procedure, shortened: as §4
Plasmodium berghei [25] = assay: Antimalarial activity against Plasmodium berghei infected in Swiss Webster mouse assessed as mouse survival rate at 200 mg/kg administered once daily via oral gavage for 4 consecutive days beginning 1 hr after infection measured on day 20 post infection relative to control; type: functional; procedure, shortened: as §4
Plasmodium berghei [26] = assay: Antimalarial activity against Plasmodium berghei infected in Swiss Webster mouse assessed as mouse survival rate at 200 mg/kg administered once daily via oral gavage for 4 consecutive days beginning 1 hr after infection measured from day 16 to day 19 post infection relative to control; type: functional; procedure, shortened: as §4
Plasmodium falciparum = assay: Antimalarial activity against Plasmodium falciparum 3D7 0087/N9 infected in NOD/SCID IL2R gamma null mouse assessed as compound concentration in whole blood require to reduce parasitemia in peripheral blood administered once daily via oral gavage for 4 consecutive days measured on day 7 post infection; type: functional
Plasmodium berghei [27] = assay: Antimalarial activity against Plasmodium berghei infected in Swiss Webster mouse assessed as mouse survival rate at 100 mg/kg administered once daily via oral gavage for 4 consecutive days beginning 1 hr after infection measured on day 16 post infection relative to control; type: functional; procedure, shortened: as §1
Plasmodium berghei [28] = assay: Antimalarial activity against Plasmodium berghei infected in Swiss Webster mouse assessed as mouse survival rate at 100 mg/kg administered once daily via oral gavage for 4 consecutive days beginning 1 hr after infection measured on day 17 post infection relative to control; type: functional; procedure, shortened: as §1

Row | Structure (SMILES) | survival at 100 mg/kg (Plasmodium berghei [4]) | Cmax [7] | Tmax [8] | AUC(0-inf) [9] | half-life [10] | bioavailability [11] | clearance [12] | Vd [13] | AUC(0-inf) [14] | half-life [15] | survival at 200 mg/kg (Plasmodium berghei [16]) | survival at 200 mg/kg (Plasmodium berghei [17]) | survival at 200 mg/kg (Plasmodium berghei [18]) | survival at 200 mg/kg (Plasmodium berghei [19]) | survival at 200 mg/kg (Plasmodium berghei [20]) | survival at 200 mg/kg (Plasmodium berghei [21]) | survival at 200 mg/kg (Plasmodium berghei [22]) | survival at 200 mg/kg (Plasmodium berghei [23]) | survival at 200 mg/kg (Plasmodium berghei [24]) | survival at 200 mg/kg (Plasmodium berghei [25]) | further results
1 | Cc1c(Oc2cnc(C(=O)N3CC(O)(C(F)(F)F)C3)cn2)ccc2c1B(O)OC2 | 100% |  |  |  |  |  |  |  |  |  |  |  |  |  |  |  |  |  |  |  | survival at 1.1 mg/kg (Plasmodium berghei [1]): 100%; survival at 1.1 mg/kg (Plasmodium berghei [2]): 100%; survival at 1.1 mg/kg (Plasmodium berghei [3]): 0%; survival at 100 mg/kg (Plasmodium berghei [5]): 100%; survival at 100 mg/kg (Plasmodium berghei [6]): 100%
2 | Cc1c(Oc2cnc(C(=O)NCCO)cn2)ccc2c1B(O)OC2 |  | 4300 ng/mL | 1 h | 29600 ng·h/mL | 3 h | 94% | 2.65 mL/min/kg | 0.636 L/kg | 31400 ng·h/mL | 3 h | 100% | 100% | 100% | 80% | 0% |  |  |  |  |  | 
3 | CCCC1(O)CN(C(=O)c2cnc(Oc3ccc4c(c3C)B(O)OC4)cn2)C1 | 80% |  |  |  |  |  |  |  |  |  | 100% | 100% | 100% | 100% | 100% | 100% | 100% | 100% | 100% | 0% | survival at 100 mg/kg (Plasmodium berghei [5]): 20%; survival at 100 mg/kg (Plasmodium berghei [6]): 0%
4 | CCC1(O)CN(C(=O)c2cnc(Oc3ccc4c(c3C)B(O)OC4)cn2)C1 |  |  |  |  |  |  |  |  |  |  | 100% | 100% | 100% | 100% | 100% | 100% | 100% | 100% | 100% | 80% | survival at 200 mg/kg (Plasmodium berghei [26]): 80%; AUCED90 (Plasmodium falciparum): 1.6 µg.hr/ml/day
5 | Cc1c(Oc2cnc(C(=O)N[C@@H](CO)CC(F)(F)F)cn2)ccc2c1B(O)OC2 |  | 2100 ng/mL | 1 h | 13400 ng·h/mL | 3 h | 64% | 3.97 mL/min/kg | 0.741 L/kg | 21000 ng·h/mL | 3 h |  |  |  |  |  |  |  |  |  |  | 
6 | Cc1c(Oc2cnc(C(=O)NC(C)CO)cn2)ccc2c1B(O)OC2 (stereo not given) |  | 3800 ng/mL | 1 h | 33000 ng·h/mL | 2.7 h | 85% | 2.13 mL/min/kg | 0.603 L/kg | 39000 ng·h/mL | 3.1 h |  |  |  |  |  |  |  |  |  |  | 
7 | CCC[C@H](CO)NC(=O)c1cnc(Oc2ccc3c(c2C)B(O)OC3)cn1 |  | 4000 ng/mL | 0.5 h | 21600 ng·h/mL | 4.5 h | 103% | 4.05 mL/min/kg | 0.874 L/kg | 20500 ng·h/mL | 4.2 h | 100% | 100% | 100% | 100% | 100% | 100% | 100% | 100% | 100% | 100% | survival at 200 mg/kg (Plasmodium berghei [26]): 100%; AUCED90 (Plasmodium falciparum): 7.45 µg.hr/ml/day
8 | Cc1c(Oc2cnc(C(=O)N3CC(O)(C(C)C)C3)cn2)ccc2c1B(O)OC2 | 100% |  |  |  |  |  |  |  |  |  | 100% | 100% | 100% | 100% | 100% | 100% | 100% | 100% | 100% | 100% | survival at 1.1 mg/kg (Plasmodium berghei [1]): 100%; survival at 1.1 mg/kg (Plasmodium berghei [2]): 100%; survival at 1.1 mg/kg (Plasmodium berghei [3]): 0%; survival at 200 mg/kg (Plasmodium berghei [26]): 100%; survival at 100 mg/kg (Plasmodium berghei [27]): 100%; survival at 100 mg/kg (Plasmodium berghei [28]): 100%; survival at 100 mg/kg (Plasmodium berghei [6]): 80%
9 | Cc1c(Oc2cnc(C(=O)N3CC(C)(O)C3)cn2)ccc2c1B(O)OC2 | 60% | 3900 ng/mL | 0.5 h | 20700 ng·h/mL | 6.8 h | 101% | 4.07 mL/min/kg | 0.888 L/kg | 20500 ng·h/mL | 7.1 h |  |  |  |  |  |  |  |  |  |  | survival at 100 mg/kg (Plasmodium berghei [27]): 60%; survival at 100 mg/kg (Plasmodium berghei [28]): 0%; AUCED90 (Plasmodium falciparum): 1.4 µg.hr/ml/day

Source: ChEMBL document CHEMBL4038305, “Benzoxaborole Antimalarial Agents. Part 5. Lead Optimization of Novel Amide Pyrazinyloxy Benzoxaboroles and Identification of a Preclinical Candidate” (J Med Chem, 2017)
